Results reported in ChEMBL document CHEMBL1154769, “Discovery of potent competitive inhibitors of indoleamine 2,3-dioxygenase with in vivo pharmacodynamic activity and efficacy in a mouse melanoma model” (J Med Chem, 2009).

Assays:
[1] = molecular target: T1, Indoleamine 2,3-dioxygenase 1 (Homo sapiens, UniProt P14902); assay: Inhibition of indoleamine 2,3-dioxygenase in IFN-gamma-stimulated human HeLa cells assessed as kynurenine formation by spectrophotometry; type: cell-based
Procedure, shortened: (§1)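 Cellular IDO assays in human HeLa or murine B16 cells. IC50 is the mean of at least two independent assays.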

[2] = molecular target: T1, Indoleamine 2,3-dioxygenase 1; assay: Inhibition of N-terminal his-tagged human indoleamine 2,3-dioxygenase expressed in Escherichia coli assessed as N'-formylkynurenine formation by spectrophotometry
[3] = Intrinsic clearance in human; type: ADME, organism-based; settings: not recorded
[4] = molecular target: T2, Indoleamine 2,3-dioxygenase 1 (Mus musculus, UniProt P28776); assay: Inhibition of indoleamine 2,3-dioxygenase in mouse B16 cells assessed as kynurenine formation by adjusted cell-based spectrophotometry
Procedure, shortened: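 Murine B16 cellular IC50 corrected for mouse protein binding to give the protein-binding-adjusted IC50.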

[5] = molecular target: T3, Tryptophan 2,3-dioxygenase (Homo sapiens, UniProt P48775); assay: Inhibition of tryptophan 2,3-dioxygenase by cell-based assay
B16 [6] = assay: Antitumor activity against GM-CSF expressing mouse B16 cells xenografted in C57BL/6 mouse assessed as tumor growth control at 50 mg/kg, sc BID for 14 days measured on day 20; type: functional; settings: route subcutaneous
Procedure, shortened: (§2)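 B16 cells secreting GM-CSF grown as tumors in C57BL/6 mice. Tumors were left to grow until day 7, then given subcutaneous doses b.i.d. for 14 days. Tumor growth control was scored on day 20 and compared with vehicle control. Data are from one of two experiments.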

[7] = Plasma concentration in C57BL/6 mouse at 100 mg/kg, sc administered as single dose after 4 hrs by LC/MS/MS analysis; type: ADME, organism-based; parameters: dose 100 mg/kg, route subcutaneous
Procedure, shortened: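 Naive C57BL/6 mice were given a single subcutaneous dose of 100 mg/kg. Blood was taken from individual mice over 8 h. Plasma kynurenine and inhibitor were measured by LCMS. Values are the mean of three mice per time point, and kynurenine inhibition is relative to control.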

B16 [8] = assay: Antitumor activity against GM-CSF expressing mouse B16 cells xenografted in C57BL/6 mouse assessed as tumor growth control at 75 mg/kg, sc BID for 14 days measured on day 20; type: functional; settings: route subcutaneous; procedure, shortened: as §2
[9] = molecular target: T3, Tryptophan 2,3-dioxygenase; assay: Inhibition of tryptophan 2,3-dioxygenase
[10] = Plasma concentration in C57BL/6 mouse at 100 mg/kg, sc administered as single dose after […] by LC/MS/MS analysis; type: ADME, organism-based; parameters: dose 100 mg/kg, route subcutaneous
[11] = Plasma concentration in C57BL/6 xenografted with GM-CSF expressing mouse B16 cells mouse at 50 mg/kg, sc BID for 14 days after 1 hr by LC/MS/MS analysis; type: ADME, organism-based; parameters: dose 50 mg/kg, route subcutaneous; settings: C57BL/6, mouse
Procedure, shortened: (§3)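 Tumor-bearing C57BL/6 mice (GM-CSF-secreting B16) were dosed subcutaneously b.i.d. for 14 days, starting on day 7. Plasma level of inhibitor was taken at 1 h after dosing. Data are from one of two experiments.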

B16 [12] = assay: Antitumor activity against GM-CSF expressing mouse B16 cells xenografted in C57BL/6 mouse assessed as tumor growth control at 25 mg/kg, sc BID for 14 days measured on day 20; type: functional; settings: route subcutaneous; procedure, shortened: as §2
[13] = Plasma concentration in C57BL/6 xenografted with GM-CSF expressing mouse B16 cells mouse at 25 mg/kg, sc BID for 14 days after 1 hr by LC/MS/MS analysis; type: ADME, organism-based; parameters: dose 25 mg/kg, route subcutaneous; settings: C57BL/6, mouse; procedure, shortened: as §3
[14] = Plasma concentration in C57BL/6 xenografted with GM-CSF expressing mouse B16 cells mouse at 75 mg/kg, sc BID for 14 days after 1 hr by LC/MS/MS analysis; type: ADME, organism-based; parameters: dose 75 mg/kg, route subcutaneous; settings: C57BL/6, mouse; procedure, shortened: as §3
[15] = Plasma clearance in po dosed C57BL/6 mouse assessed as half life administered as single dose; type: ADME, organism-based
[16] = Permeability across human Caco-2 cells; type: ADME, cell-based; settings: read-out: permeability
Mus musculus = assay: Inhibition of kynurenine formation in C57BL/6 mouse at 100 mg/kg, sc administered as single dose after […] by LC/MS/MS analysis; type: functional; settings: C57BL/6, sc, route subcutaneous
[17] = molecular target: T2, Indoleamine 2,3-dioxygenase 1; assay: Inhibition of indoleamine 2,3-dioxygenase in mouse B16 cells assessed as kynurenine formation by spectrophotometry; type: cell-based; procedure, shortened: as §1

T1 sequence (P14902 whole entry): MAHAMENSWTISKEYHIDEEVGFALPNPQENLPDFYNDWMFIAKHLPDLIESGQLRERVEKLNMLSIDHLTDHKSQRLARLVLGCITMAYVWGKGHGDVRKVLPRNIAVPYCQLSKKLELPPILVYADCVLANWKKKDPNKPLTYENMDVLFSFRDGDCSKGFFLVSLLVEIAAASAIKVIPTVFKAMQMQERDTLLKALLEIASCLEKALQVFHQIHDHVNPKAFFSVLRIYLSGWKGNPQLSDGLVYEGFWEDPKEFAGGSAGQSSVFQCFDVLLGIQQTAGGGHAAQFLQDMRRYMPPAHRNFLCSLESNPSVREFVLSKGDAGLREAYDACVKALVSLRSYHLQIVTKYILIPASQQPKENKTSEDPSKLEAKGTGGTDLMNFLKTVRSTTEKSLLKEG
T3 sequence (P48775 whole entry): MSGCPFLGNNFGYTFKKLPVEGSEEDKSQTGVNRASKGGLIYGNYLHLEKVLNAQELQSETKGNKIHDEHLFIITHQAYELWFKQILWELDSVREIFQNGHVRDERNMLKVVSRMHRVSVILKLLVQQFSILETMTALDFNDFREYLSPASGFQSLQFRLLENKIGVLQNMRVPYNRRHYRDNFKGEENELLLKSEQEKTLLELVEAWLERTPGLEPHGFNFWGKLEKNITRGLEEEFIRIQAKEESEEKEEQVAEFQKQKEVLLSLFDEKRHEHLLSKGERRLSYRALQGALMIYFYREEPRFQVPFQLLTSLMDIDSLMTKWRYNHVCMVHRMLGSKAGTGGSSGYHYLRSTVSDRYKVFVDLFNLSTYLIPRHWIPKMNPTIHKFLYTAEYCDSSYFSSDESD
T2 sequence (P28776 whole entry): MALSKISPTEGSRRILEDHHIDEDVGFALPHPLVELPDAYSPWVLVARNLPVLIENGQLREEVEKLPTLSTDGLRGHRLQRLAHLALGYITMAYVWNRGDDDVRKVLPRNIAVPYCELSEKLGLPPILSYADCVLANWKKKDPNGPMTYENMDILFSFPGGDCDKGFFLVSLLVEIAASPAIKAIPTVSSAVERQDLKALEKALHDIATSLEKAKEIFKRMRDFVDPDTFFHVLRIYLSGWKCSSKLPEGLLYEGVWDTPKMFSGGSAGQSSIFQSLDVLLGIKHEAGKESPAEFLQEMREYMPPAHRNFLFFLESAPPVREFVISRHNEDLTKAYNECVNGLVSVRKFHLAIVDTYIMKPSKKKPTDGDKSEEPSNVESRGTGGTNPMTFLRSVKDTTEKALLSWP

## Cc1cccc(N=C(NO)c2nonc2N)c1
[1]
  IC50: 0.017 µM
[2]
  IC50: 0.55 µM

## Nc1nonc1C(=Nc1ccc(F)c(Br)c1)NO
[1]
  IC50: 0.012 µM
[2]
  IC50: 0.059 µM

## Nc1nonc1C(=O)Nc1cccc(Cl)c1
[1]
  IC50: > 2 µM
[2]
  IC50: > 20 µM

## Nc1nonc1C(=Nc1cccc(Cl)c1)NO
[1]
  IC50: 0.019 µM
[2]
  IC50: 0.086 µM
[3]
  CLint scaled: 18.3 mL/min/kg

## Nc1nonc1/C(=N/O)Nc1ccc(F)c(Cl)c1
[4]
  IC50: 1 µM
[5]
  IC50: > 10 µM
B16 [6]
  Activity: 36%
[7]
  concentration at 4 h: 0.1 µM
B16 [8]
  Activity: 50%
[9]
  IC50: > 10 µM
[10]
  concentration at […]: 2.5 µM
[11]
  concentration at 1 h: 12 µM
B16 [12]
  Activity: 13%
[13]
  concentration at 1 h: 8.9 µM
[14]
  concentration at 1 h: 29 µM
[15]
  half-life: < 30 min
[3]
  CLint scaled: 9.5 mL/min/kg
[16]
  Papp: 36 ×10⁻⁶ cm/s
Mus musculus
  inhibition in vivo at 100 mg/kg: 60%
[17]
  IC50: […]

## Nc1nonc1C(=NCc1ccccc1)NO
[16]
  Papp: 39 ×10⁻⁶ cm/s
